The source made the active and inactive calls. The rule behind the calls is not given here.
Legend:
UO-31 = assay: Cytotoxicity against human UO31 cells assessed as cell growth at 10 uM after 48 hrs by SRB assay; assay type: functional; conditions: UO-31, 48 h, read-out: Activity
Summary of the method: (§1)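 NCI primary one-dose screen at 10^-5 M against the full panel of about 60 human tumour cell lines, run to the NCI Drug Evaluation Branch protocol.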

OVCAR-4 = assay: Cytotoxicity against human OVCAR4 cells assessed as cell growth at 10 uM after 48 hrs by SRB assay; assay type: functional; conditions: OVCAR-4, 48 h, read-out: Activity
Summary of the method: (§2)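 NCI primary single-dose screen at 10^-5 M against the full panel of about 60 human tumor cell lines. Cells were in RPMI-1640 with 5% fetal calf serum and 2 mM L-glutamine and preincubated 24 h. Compound was given in DMSO with 48 h exposure. Growth was estimated by sulforhodamine B protein assay.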

OVCAR-5 = assay: Cytotoxicity against human OVCAR5 cells assessed as cell growth at 10 uM after 48 hrs by SRB assay; assay type: functional; conditions: OVCAR-5, 48 h, read-out: Activity; summary of the method: as §2
KM12 = assay: Cytotoxicity against human KM12 cells after 48 hrs by SRB assay; assay type: functional; conditions: KM12, 48 h
Summary of the method: (§3)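 NCI five-dose screen on the ~60-line human tumor panel. Cells grown in RPMI-1640 with 5% fetal calf serum and 2 mM L-glutamine, seeded at line-dependent density and preincubated 24 h. Compound added from DMSO at 10-fold dilutions from 10^-4 to 10^-8 M, continuous exposure 48 h. Growth read by sulforhodamine B protein stain. GI50, TGI and LC50 derived per line.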

MDA-MB-468 [1] = assay: Cytotoxicity against human MDA-MB-468 cells assessed as cell growth at 10 uM after 48 hrs by SRB assay; assay type: functional; conditions: MDA-MB-468, 48 h, read-out: Activity; summary of the method: as §2
BT-549 = assay: Cytotoxicity against human BT549 cells after 48 hrs by SRB assay; assay type: functional; conditions: BT-549, 48 h
Summary of the method: (§4)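 NCI ~60-line panel in RPMI-1640 with 5% fetal calf serum and 2 mM L-glutamine, pre-incubated 24 h. Compound in DMSO tested at five 10-fold concentrations (10^-4 to 10^-8 M) with 48 h continuous exposure. Growth measured by sulforhodamine B protein assay. GI50 (50% net growth inhibition), TGI (total inhibition) and LC50 (50% net cell death) derived from dose-response.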

NCI-H23 [2] = assay: Antitumor activity against human NCI-H23 cells implanted in mouse dosed qd for 4 days by formazan dye-based hollow fiber assay; assay type: functional, organism-based
Summary of the method: (§5)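 Cells grown inside polyvinylidene fluoride hollow fibers; each line implanted into both intraperitoneal and subcutaneous compartments in mice. Compound given ip at two doses on a QD x 4 schedule. Fibers then recovered and viable cell mass measured by formazan dye conversion. Scored 2 per dose giving ≥50% reduction in viable cell mass (%T/C 50).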

Hs-578T = assay: Cytotoxicity against human Hs578T cells after 48 hrs by SRB assay; assay type: functional; summary of the method: as §4
LOX IMVI = assay: Cytotoxicity against human LOXIMVI cells after 48 hrs by SRB assay; assay type: functional; summary of the method: as §3
UACC-62 = assay: Cytotoxicity against human UACC62 cells assessed as cell growth at 10 uM after 48 hrs by SRB assay; assay type: functional; conditions: UACC-62, 48 h, read-out: Activity; summary of the method: as §1
NCI-H23 [3] = assay: Cytotoxicity against human NCI-H23 cells after 48 hrs by SRB assay; assay type: functional; conditions: NCI-H23, 48 h; summary of the method: as §3
MOLT-4 = assay: Cytotoxicity against human MOLT4 cells assessed as cell growth at 10 uM after 48 hrs by SRB assay; assay type: functional; conditions: MOLT-4, 48 h, read-out: Activity; summary of the method: as §2
SF-295 [4] = assay: Antitumor activity against human SF295 cells implanted in mouse dosed qd for 4 days by formazan dye-based hollow fiber assay; assay type: functional, organism-based; summary of the method: as §5
SF-295 [5] = assay: Cytotoxicity against human SF295 cells assessed as cell growth at 10 uM after 48 hrs by SRB assay; assay type: functional; conditions: SF-295, 48 h, read-out: Activity; summary of the method: as §2
MDA-MB-468 [6] = assay: Cytotoxicity against human MDA-MB-468 cells after 48 hrs by SRB assay; assay type: functional; conditions: MDA-MB-468, 48 h; summary of the method: as §3
M14 = assay: Cytotoxicity against human M14 cells after 48 hrs by SRB assay; assay type: functional; conditions: M14, 48 h; summary of the method: as §3
MDA-MB-231 = assay: Cytotoxicity against human MDA-MB-231 cells assessed as cell growth at 10 uM after 48 hrs by SRB assay; assay type: functional; conditions: MDA-MB-231, 48 h, read-out: Activity; summary of the method: as §2
UACC-257 = assay: Cytotoxicity against human UACC257 cells assessed as cell growth at 10 uM after 48 hrs by SRB assay; assay type: functional; conditions: UACC-257, 48 h, read-out: Activity; summary of the method: as §1
SN12C = assay: Cytotoxicity against human SN12C cells after 48 hrs by SRB assay; assay type: functional
Summary of the method: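 NCI 60-cell-line five-dose screen. Cells were grown in 1640 medium with 5% fetal calf serum and 2 mM L-glutamine, with inoculum density set by cell line, and pre-incubated 24 h. Compound in DMSO was added at 10^-4 to 10^-8 M (10-fold steps) with 48 h continuous exposure. Growth was read by SRB protein assay, and GI50, TGI and LC50 were derived from dose-response.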

SNB-19 = assay: Cytotoxicity against human SNB19 cells assessed as cell growth at 10 uM after 48 hrs by SRB assay; assay type: functional; conditions: SNB-19, 48 h, read-out: Activity; summary of the method: as §1
SK-OV-3 = assay: Cytotoxicity against human SKOV3 cells assessed as cell growth at 10 uM after 48 hrs by SRB assay; assay type: functional; conditions: SK-OV-3, 48 h, read-out: Activity; summary of the method: as §1
DU-145 = assay: Cytotoxicity against human DU145 cells after 48 hrs by SRB assay; assay type: functional; conditions: DU-145, 48 h; summary of the method: as §4
HT-29 = assay: Cytotoxicity against human HT-29 cells assessed as cell growth at 10 uM after 48 hrs by SRB assay; assay type: functional; conditions: HT-29, 48 h, read-out: Activity
Summary of the method: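 NCI primary single-dose screen at 10^-5 M against the ~60 human tumour cell line panel. Cells grown in RPMI-1640 with 5% fetal calf serum and 2 mM L-glutamine and pre-incubated 24 h before compound addition. Compound added from DMSO solution with 48 h exposure. Growth read by sulforhodamine B protein staining.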

COLO 205 = assay: Cytotoxicity against human COLO205 cells after 48 hrs by SRB assay; assay type: functional; conditions: COLO 205, 48 h; summary of the method: as §4

CCc1ccc(-c2ccc(=O)n(-c3ccc(S(N)(=O)=O)cc3)n2)cc1
growth at 10 µM (UO-31): 38.4% | growth at 10 µM (OVCAR-4): 74.5% | growth at 10 µM (OVCAR-5): 91.6% | LC50 (50% lethal concentration) (KM12): > 100 µM | GI50 (KM12; read-out: GI50): 0.486 µM | GI50 (KM12; read-out: pGI50 (converted)): 0.49 µM | TGI (KM12; read-out: pTGI): > 100 µM | growth at 10 µM (MDA-MB-468 [1]): 7.89% | LC50 (BT-549): 85.1 µM | GI50 (BT-549; read-out: GI50): 0.756 µM | GI50 (BT-549; read-out: pGI50 (converted)): 0.759 µM | TGI (BT-549; read-out: pTGI (converted)): 17.8 µM | Activity (NCI-H23 [2]): inactive | LC50 (50% net cell kill) (Hs-578T): > 100 µM | GI50 (Hs-578T; read-out: GI50): 1.03 µM | GI50 (Hs-578T; read-out: pGI50 (converted)): 1.02 µM | TGI (Hs-578T; read-out: pTGI (converted)): 17 µM | LC50 (LOX IMVI): > 100 µM | GI50 (LOX IMVI; read-out: GI50): 5.27 µM | GI50 (LOX IMVI; read-out: pGI50 (converted)): 5.25 µM | TGI (LOX IMVI; read-out: pTGI): > 100 µM | growth at 10 µM (UACC-62): 38.5% | LC50 (NCI-H23 [3]): > 100 µM | GI50 (NCI-H23 [3]; read-out: GI50): 16.9 µM | GI50 (NCI-H23 [3]; read-out: pGI50 (converted)): 17 µM | TGI (NCI-H23 [3]; read-out: pTGI): > 100 µM | growth at 10 µM (MOLT-4): 16% | Activity (SF-295 [4]): inactive | growth at 10 µM (SF-295 [5]): 18.4% | LC50 (MDA-MB-468 [6]): > 100 µM | GI50 (MDA-MB-468 [6]; read-out: GI50): 3.18 µM | GI50 (MDA-MB-468 [6]; read-out: pGI50 (converted)): 3.16 µM | TGI (MDA-MB-468 [6]; read-out: pTGI): > 100 µM | LC50 (M14): > 100 µM | GI50 (M14; read-out: GI50): 0.335 µM | GI50 (M14; read-out: pGI50 (converted)): 0.339 µM | TGI (M14; read-out: pTGI (converted)): 4.9 µM | growth at 10 µM (MDA-MB-231): 66.8% | growth at 10 µM (UACC-257): 22.3% | LC50 (SN12C): > 100 µM | GI50 (SN12C; read-out: GI50): 5.84 µM | GI50 (SN12C; read-out: pGI50 (converted)): 5.89 µM | TGI (SN12C; read-out: pTGI): > 100 µM | growth at 10 µM (SNB-19): 57.6% | growth at 10 µM (SK-OV-3): 49.5% | LC50 (DU-145): > 100 µM | GI50 (DU-145; read-out: GI50): 13.8 µM | GI50 (DU-145; read-out: pGI50 (converted)): 13.8 µM | TGI (DU-145; read-out: pTGI): > 100 µM | growth at 10 µM (HT-29): 11.8% | LC50 (COLO 205): > 100 µM | GI50 (COLO 205; read-out: GI50): 0.976 µM | GI50 (COLO 205; read-out: pGI50 (converted)): 0.977 µM | TGI (COLO 205; read-out: pTGI (converted)): 30.9 µM

Source: ChEMBL document CHEMBL1944532, “Synthesis and evaluation of anticancer activity of some novel 6-aryl-2-(p-sulfamylphenyl)-pyridazin-3(2H)-ones” (Eur J Med Chem, 2012)
